The source of these data is ChEMBL document CHEMBL1921679, “Synthesis and biological evaluation of novel pyrimidine derivatives as sub-micromolar affinity ligands of GalR2” (Bioorg Med Chem Lett, 2011).

By inhibition is commonly meant the drop in the measured response relative to a control, in per cent. Usually IC50 stands for the concentration at which inhibition is half-maximal.

Structures are written as SMILES. Where only a bound is given, the exact number is not on record here.

The target in experiment [1] is T1, Galanin receptor type 2 (Homo sapiens) (UniProt O43603).
T1 sequence (whole entry): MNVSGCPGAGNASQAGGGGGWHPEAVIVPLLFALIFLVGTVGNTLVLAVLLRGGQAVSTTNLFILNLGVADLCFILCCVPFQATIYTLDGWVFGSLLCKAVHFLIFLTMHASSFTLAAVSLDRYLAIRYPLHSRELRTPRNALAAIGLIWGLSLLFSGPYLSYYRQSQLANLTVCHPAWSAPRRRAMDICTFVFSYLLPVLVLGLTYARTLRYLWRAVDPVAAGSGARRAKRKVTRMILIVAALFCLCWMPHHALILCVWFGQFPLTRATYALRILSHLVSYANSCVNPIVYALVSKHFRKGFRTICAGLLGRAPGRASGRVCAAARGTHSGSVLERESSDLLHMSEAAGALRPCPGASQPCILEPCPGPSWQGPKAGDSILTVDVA
The experiment can be described thus: Displacement of [125I]galanin from GalR2 at 10 uM by gamma counting. The gist of the method: (§1)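 Single-point screen at 1 and 10 μM, in duplicate, with two screens per receptor. Final 125I porcine galanin was 0.1 nM (GalR1) or 0.15 nM (GalR2). Incubation 1 h, room temperature. Filtration through PEI-treated glass fibre, cold PBS/Triton washes, γ-counting.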
On the technique in general: Displacement assays read how much labelled ligand stays bound in the presence of the test substance.

The target of experiment [2] is T1, Galanin receptor type 2 (Homo sapiens). Nature of the experiment: Displacement of [125I]galanin from GalR2 at 1 uM by gamma counting. The gist of the method: as §1
Experiment [3] addresses T2, Galanin receptor type 1 (Homo sapiens, UniProt P47211).
T2 sequence (P47211 whole entry): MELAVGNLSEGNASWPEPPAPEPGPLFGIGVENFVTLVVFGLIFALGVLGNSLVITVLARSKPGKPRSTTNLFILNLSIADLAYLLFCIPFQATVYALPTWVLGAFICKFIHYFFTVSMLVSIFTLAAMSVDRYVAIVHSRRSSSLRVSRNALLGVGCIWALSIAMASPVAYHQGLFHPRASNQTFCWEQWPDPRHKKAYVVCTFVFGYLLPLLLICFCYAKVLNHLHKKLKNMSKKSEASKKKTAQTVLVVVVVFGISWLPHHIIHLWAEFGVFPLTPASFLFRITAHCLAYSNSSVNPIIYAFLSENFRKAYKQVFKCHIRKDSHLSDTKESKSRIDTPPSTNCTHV
Nature of the experiment: Displacement of [125I]galanin from GalR1 by gamma counting. The gist of the method:
(§2)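 Full-curve competition over 10 nM–100 μM, with a rat galanin control on every plate. Compounds were diluted in 20% DMSO. Membranes were GalR1 2.5 μg or GalR2 5 μg, with 125I porcine galanin at 0.1 nM (GalR1) or 0.15 nM (GalR2), 1 h at room temperature. Filtration, washing and γ-counting followed. IC50 came from a nonlinear one-site competition fit, reported only when the curve bottom fell below 35% of total binding.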

In a further experiment the target is T3, Galanin receptor type 2 (Homo sapiens, UniProt O43603).
T3 sequence (O43603 whole entry): T1 sequence (whole entry)
Nature of the experiment: Displacement of [125I]galanin from GalR2 by gamma counting. An outline of the steps: as §2

For experiment [4], the target named is T2, Galanin receptor type 1. The experiment can be described thus: Displacement of [125I]galanin from GalR1 at 100 uM by gamma counting.

In the case of `COc1ccc(Nc2cc(Nc3cccc(OC)c3)nc(N3CCCC3)n2)cc1`, the inhibition in experiment [1] and in experiment [2] was above 50% each time. Moreover, the results for the IC50 at Galanin receptor type 1 [3] and at Galanin receptor type 2 were 4.6 µM and 930 nM, respectively.

In the case of `COc1ccc(Nc2cc(Nc3ccccc3)nc(N3CCCCC3)n2)cc1F`, the inhibition in experiment [1] and in experiment [2] was above 50% in each case. In addition, the values for the IC50 on Galanin receptor type 1 [3] and at Galanin receptor type 2 were 6.77 µM and 8650 nM, respectively.

As for `COc1ccc(Nc2nc(Nc3ccc(F)c(Cl)c3)cc(N3CCCCC3)n2)cc1`, the inhibition in experiment [1] and in experiment [2] was above 50% throughout. For the same compound, the IC50 on Galanin receptor type 2 is 4180 nM; at Galanin receptor type 1 [4], “Not Active”.

For the compound `FC(F)(F)Oc1cccc(Nc2cc(Nc3ccccc3)nc(N3CCCCC3)n2)c1`, the inhibition in experiment [1] and in experiment [2] was above 50% throughout. Further, the results for the IC50 on Galanin receptor type 1 [3] and on Galanin receptor type 2 were 34.9 µM and 6620 nM, respectively.

Turning to `COc1ccc(Nc2cc(Nc3ccc(OC(F)(F)F)cc3)nc(NC3CCCCC3)n2)cc1`, the inhibition in experiment [1] and in experiment [2] was above 50% each time. The IC50 at Galanin receptor type 1 [3] was determined as 5.93 µM; at Galanin receptor type 2, 1060 nM.

With `COc1ccc(Nc2cc(N3CCCCC3)nc(N3CCCN(c4ncccc4C(F)(F)F)CC3)n2)cc1F`, the inhibition in experiment [1] and in experiment [2] was above 50% in each case. The IC50 is 6.32 µM on Galanin receptor type 1 [3] and 2030 nM at Galanin receptor type 2.

`COc1ccc(Nc2nc(Nc3ccc(OC(F)(F)F)cc3)cc(N3CCCCC3)n2)cc1`: the inhibition in experiment [1] and in experiment [2] was above 50% in each case. Moreover, the IC50 was 330 nM at Galanin receptor type 2 and “Not Active” at Galanin receptor type 1 [4].

As to `COc1ccc(Nc2cc(Nc3cccc(OC(F)F)c3)nc(NC3CCCCC3)n2)cc1`, the inhibition in experiment [1] and in experiment [2] was above 50% throughout. Also, the half-maximal inhibitory concentration (IC50) at Galanin receptor type 1 [3] worked out at 5.03 µM; on Galanin receptor type 2, 770 nM.

`COc1ccc(Nc2nc(Nc3ccc(OC)c(F)c3)cc(N3CCCCC3)n2)cc1`: the inhibition in experiment [1] and in experiment [2] was above 50% throughout. Moreover, the IC50 on Galanin receptor type 2 is 430 nM; at Galanin receptor type 1 [4] it was “Not Active”.

Turning to `COc1ccc(Nc2cc(Nc3ccc(OC)cc3)nc(N3CCCC3)n2)cc1`, the inhibition in experiment [1] and in experiment [2] was above 50% in each case. In addition, the IC50 on Galanin receptor type 2 is 8040 nM; on Galanin receptor type 1 [4] it was “Not Active”.

Turning to `COc1ccc(Nc2cc(N3CCN(c4ccccc4)CC3)nc(N3CCCC3)n2)cc1`, the inhibition in experiment [1] and in experiment [2] was above 50% each time. The IC50 at Galanin receptor type 1 [3] turned out to be 12.8 µM; at Galanin receptor type 2 it was 3400 nM.

Consider `CCN(CC)c1cc(Nc2ccc(OC)c(F)c2)nc(Nc2ccc(OC)cc2)n1`, for which the inhibition in experiment [1] and in experiment [2] was above 50% each time. Further, the concentration for half-maximal inhibition (IC50) at Galanin receptor type 2 was 2850 nM; at Galanin receptor type 1 [4], “Not Active”.

As for `COc1ccc(Nc2nc(Nc3cc(C)ccc3C)cc(N3CCCCC3)n2)cc1`, the inhibition in experiment [1] and in experiment [2] was above 50% each time. The half-inhibitory concentration (IC50) on Galanin receptor type 2 is 440 nM; on Galanin receptor type 1 [4] it was “Not Active”.

With `COc1ccc(Nc2nc(Nc3cccc(OC(F)(F)F)c3)cc(N3CCCCC3)n2)cc1`, the inhibition in experiment [1] and in experiment [2] was above 50% throughout. For the same compound, the IC50 is 380 nM at Galanin receptor type 2 and “Not Active” on Galanin receptor type 1 [4].

Regarding `COc1ccc(Nc2cc(Nc3cccc(OC(F)(F)F)c3)nc(NC3CCCCC3)n2)cc1`, the inhibition in experiment [1] and in experiment [2] was above 50% in each case. Moreover, the values for the IC50 at Galanin receptor type 1 [3] and on Galanin receptor type 2 were 6.82 µM and 550 nM, respectively.

As to `COc1ccc(Nc2nc(Nc3ccc(OC)c(F)c3)cc(N3CCCCCC3)n2)cc1`, the inhibition in experiment [1] and in experiment [2] was above 50% throughout. The IC50 at Galanin receptor type 1 [3] is 5.48 µM; on Galanin receptor type 2, 770 nM.

For the compound `COc1ccc(Nc2nc(Nc3ccc(F)cc3C)cc(N3CCCCC3)n2)cc1`, the inhibition in experiment [1] and in experiment [2] was above 50% in each case. Moreover, the IC50 was 980 nM on Galanin receptor type 2 and “Not Active” on Galanin receptor type 1 [4].

`COc1ccc(Nc2cc(Nc3cccc(OC)c3)nc(NC3CCCCC3)n2)cc1`: the inhibition in experiment [1] and in experiment [2] was above 50% in each case. The IC50 was 5.62 µM at Galanin receptor type 1 [3] and 1750 nM at Galanin receptor type 2.

As for `COc1ccc(Nc2nc(Nc3ccc(C)cc3C)cc(N3CCCCC3)n2)cc1`, the inhibition in experiment [1] and in experiment [2] was above 50% in each case. The IC50 at Galanin receptor type 2 was 1180 nM; at Galanin receptor type 1 [4], “Not Active”.

Regarding `COc1ccc(Nc2cc(N3CCCCC3)nc(N3CCCN(c4ncccc4C(F)(F)F)CC3)n2)cc1`, the inhibition in experiment [1] and in experiment [2] was above 50% in each case. For the same compound, the figures for the IC50 at Galanin receptor type 1 [3] and on Galanin receptor type 2 were 3.35 µM and 1920 nM, respectively.

In the case of `Cc1ccc(C)c(Nc2cc(Nc3ccccc3)nc(N3CCCCC3)n2)c1`, the inhibition in experiment [1] and in experiment [2] was above 50% each time. Also, the IC50 at Galanin receptor type 2 was 4570 nM; at Galanin receptor type 1 [4] it was “Not Active”.

`COc1ccc(Nc2nc(Nc3ccc(OC)c(F)c3)cc(N3CCCC(C)C3)n2)cc1` (centres undefined): the inhibition in experiment [1] and in experiment [2] was above 50% in each case. In addition, the IC50 was determined as 6.78 µM at Galanin receptor type 1 [3] and 1340 nM at Galanin receptor type 2.

For `COc1ccc(Nc2nc(Nc3ccc(OC)c(F)c3)cc(N3CCN(c4ccccc4)CC3)n2)cc1`, the inhibition in experiment [1] and in experiment [2] was above 50% throughout. The values for the IC50 on Galanin receptor type 1 [3] and at Galanin receptor type 2 were 6.82 µM and 24900 nM, respectively.

With `c1ccc(Nc2cc(NCc3ccc4c(c3)OCO4)nc(N3CCCCC3)n2)cc1`, the inhibition in experiment [1] and in experiment [2] was above 50% each time. In addition, the IC50 was 3690 nM on Galanin receptor type 2 and “Not Active” at Galanin receptor type 1 [4].

As to `Cc1ccc(C)c(Nc2cc(N3CCCCC3)nc(N3CCCN(c4ncccc4C(F)(F)F)CC3)n2)c1`, the inhibition in experiment [1] and in experiment [2] was above 50% each time. Moreover, the concentration for half-maximal inhibition (IC50) on Galanin receptor type 1 [3] amounted to 3.9 µM; at Galanin receptor type 2 it was 2080 nM.

As to `COc1ccc(Nc2nc(Nc3cccc(F)c3C)cc(N3CCCCC3)n2)cc1`, the inhibition in experiment [1] and in experiment [2] was above 50% each time. The figures for the IC50 at Galanin receptor type 2 and on Galanin receptor type 1 [4] were 380 nM and “Not Active”, respectively.

As for `FC(F)Oc1cccc(Nc2cc(Nc3ccccc3)nc(N3CCCCC3)n2)c1`, the inhibition in experiment [1] and in experiment [2] was above 50% in each case. Besides, the IC50 turned out to be 6.9 µM on Galanin receptor type 1 [3] and 4150 nM on Galanin receptor type 2.

In the case of `COc1ccc(Nc2cc(Nc3ccc(OC(F)F)cc3)nc(NC3CCCCC3)n2)cc1`, the inhibition in experiment [1] and in experiment [2] was above 50% in each case. The concentration for half-maximal inhibition (IC50) at Galanin receptor type 1 [3] came to 27.5 µM; on Galanin receptor type 2 it was 12500 nM.

In the case of `COc1ccc(Nc2cc(Nc3ccccc3)nc(N3CCCCC3)n2)cc1`, the inhibition in experiment [1] and in experiment [2] was above 50% in each case. In addition, the IC50 on Galanin receptor type 1 [3] turned out to be 8.59 µM; at Galanin receptor type 2, 1090 nM.

Regarding `Cc1c(F)cccc1Nc1cc(N2CCCCC2)nc(N2CCCN(c3ncccc3C(F)(F)F)CC2)n1`, the inhibition in experiment [1] and in experiment [2] was above 50% throughout. In addition, the values for the IC50 at Galanin receptor type 1 [3] and at Galanin receptor type 2 were 1.3 µM and 560 nM, respectively.

In the case of `COc1ccc(Nc2nc(Nc3ccc(OC)c(F)c3)cc(N3CCCN(C(=O)OC(C)(C)C)CC3)n2)cc1`, the inhibition in experiment [1] and in experiment [2] was above 50% each time. Also, the IC50 at Galanin receptor type 1 [3] is 2.82 µM; at Galanin receptor type 2, 9070 nM.
